Series [1] deals with Rattus norvegicus. As to the kind of experiment: % Ability to inhibit lower sciatic nerve fructose that became elevated in diabetic nerve in streptozotocin diabetic rat model at 1 mg/kg. Type of series: functional. The method in brief:
(§1)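 Chronically diabetic rats were dosed at 0.05 or 1 mg/kg in a chronic test. Sciatic nerve fructose was measured and reported as percent inhibition of the diabetes-induced fructose elevation in sciatic nerve.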

The target of series [2] is T1, Sorbitol dehydrogenase (Rattus norvegicus, UniProt P27867).
T1 sequence (P27867 whole entry): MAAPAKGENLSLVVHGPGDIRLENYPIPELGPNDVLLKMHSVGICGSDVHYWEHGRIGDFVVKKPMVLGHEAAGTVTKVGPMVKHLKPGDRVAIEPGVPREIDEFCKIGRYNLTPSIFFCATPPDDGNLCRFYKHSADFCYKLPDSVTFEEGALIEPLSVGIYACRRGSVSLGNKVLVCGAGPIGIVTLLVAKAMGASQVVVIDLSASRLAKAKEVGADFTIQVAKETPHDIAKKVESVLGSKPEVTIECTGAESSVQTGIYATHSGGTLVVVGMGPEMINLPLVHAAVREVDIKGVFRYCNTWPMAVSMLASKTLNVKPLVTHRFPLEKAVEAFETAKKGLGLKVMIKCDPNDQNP
As to the kind of experiment: Concentration required for 50% in vitro activity against rat SDH (sorbitol dehydrogenase).

Series [3] relates to Rattus norvegicus. As to the kind of experiment: Concentration required for […] inhibition of lower sciatic nerve fructose that became elevated in diabetic nerve in streptozotocin diabetic in vivo rat model. It counts as functional.
Series [4] deals with T2, Sorbitol dehydrogenase (Homo sapiens, UniProt Q00796).
T2 sequence (Q00796 whole entry): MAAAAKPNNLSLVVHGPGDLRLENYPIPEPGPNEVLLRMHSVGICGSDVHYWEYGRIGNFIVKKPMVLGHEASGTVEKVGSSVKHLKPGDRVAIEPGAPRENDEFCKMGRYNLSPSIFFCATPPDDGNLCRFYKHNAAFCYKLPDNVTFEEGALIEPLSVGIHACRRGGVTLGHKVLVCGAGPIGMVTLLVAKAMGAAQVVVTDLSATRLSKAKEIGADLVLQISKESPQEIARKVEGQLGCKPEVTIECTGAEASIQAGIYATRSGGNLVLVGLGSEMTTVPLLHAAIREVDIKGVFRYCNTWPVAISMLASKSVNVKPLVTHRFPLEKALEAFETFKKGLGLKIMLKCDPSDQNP
As to the kind of experiment: Concentration required for 50% for in vitro activity against human SDH (sorbitol dehydrogenase).

Series [5] can be described thus: pKa value was reported. Type of series: physicochemical.
The target in series [6] is T3, Sorbitol dehydrogenase (Rattus norvegicus) (UniProt P27867).
T3 sequence (whole entry): T1 sequence (P27867 whole entry)
The series is described as follows: In vitro inhibitory activity against rat sorbitol dehydrogenase and concentration that cause 90% inhibition was reported.

Series [7] concerns the target T2, Sorbitol dehydrogenase. The series is described as follows: Concentration required for 50% in vitro activity against human SDH (sorbitol dehydrogenase).
Series [8] has as its target T3, Sorbitol dehydrogenase (Rattus norvegicus).
The species entered for series [9] is Rattus norvegicus. The series is described as follows: % Ability to inhibit lower sciatic nerve fructose that became elevated in diabetic nerve in streptozotocin diabetic rat model at 0.05 mpk. Type of series: functional. In outline:
as §1

The values that follow come from ChEMBL document CHEMBL1135820, “A sorbitol dehydrogenase inhibitor of exceptional in vivo potency with a long duration of action: 1-(R)-[4-[4-(4,6-dimethyl[1,3,5]triazin-2-yl)- 2R,6S-dimethylpiperazin-1-yl]pyrimidin-2-yl]ethanol” (J Med Chem, 2002).

One may read the IC50 as the concentration needed to halve the response being measured. Higher therefore signals weaker potency. The pKa is the pH at which an ionisable group is half protonated. The low end stands for a stronger acid or weaker base, the high end for a weaker acid or stronger base. By IC90 is commonly meant the concentration at which the effect reaches the 90% level. Read a high IC90 as weaker potency.

For the compound `Cc1nc(CO)nc(N2C[C@@H](C)N(c3ccnc([C@@H](C)O)n3)[C@@H](C)C2)n1`, the Ability in the series with Rattus norvegicus [1] was 65%. Also, the midpoint of inhibition on Sorbitol dehydrogenase [2], the IC50, lay at 20 nM.
In turn, `C[C@@H]1CN(c2ccnc(N3CCN(C)CC3)n2)C[C@H](C)N1c1ccnc([C@@H](C)O)n1` had an ED90 in the series with Rattus norvegicus [3] of 1 mg/kg. Also, the values for the IC50 at Sorbitol dehydrogenase [4] and on Sorbitol dehydrogenase [2] were 4 nM and 6 nM, respectively.
`Cc1nc(-c2ccccc2)nc(N2C[C@@H](C)N(c3ccnc([C@@H](C)O)n3)[C@@H](C)C2)n1` had an Ability in the series on Rattus norvegicus [3] of 81%. Further, the values for the IC50 on Sorbitol dehydrogenase [4] and at Sorbitol dehydrogenase [2] were 43 nM and 39 nM, respectively.
Compound `Cc1nc(C)nc(N2C[C@@H](C)N(c3ccnc([C@@H](C)O)n3)[C@@H](C)C2)n1` (stereo in doubt; 16) [listing 1 of 2 here] registered a pKa in series [5] of 6.2. In the series with Rattus norvegicus [3], this compound displayed an ED90 of 0.05 mg/kg. The values for the concentration for half-maximal inhibition (IC50) against Sorbitol dehydrogenase [4] and against Sorbitol dehydrogenase [2] were 5 nM and 4 nM, respectively.
At Sorbitol dehydrogenase [2], `C[C@H](O)c1nccc(N2[C@H](C)CN(c3ccnc(N4CCN(C)CC4)n3)C[C@@H]2C)n1` gave an IC50 of 32 nM.
Take `Cc1cn(-c2nccc(N3C[C@@H](C)N(c4ccnc([C@@H](C)O)n4)[C@@H](C)C3)n2)c(C)n1`: the ED90 with Rattus norvegicus [3] stood at 1 mg/kg. The results for the IC50 against Sorbitol dehydrogenase [4] and against Sorbitol dehydrogenase [2] were 4 nM and 7 nM, respectively.
As for `Cc1nc(C)nc(N2C[C@@H](C)N(c3ccnc([C@@H](C)O)n3)[C@@H](C)C2)n1` (stereo in doubt; 16) [listing 2 of 2 here], in series [6], the IC90 was found to be 10 nM.
The compound `C[C@H](O)c1nccc(N2C[C@@H](C)N(c3ccnc([C@@H](C)O)n3)[C@@H](C)C2)n1` yielded a pKa in series [5] of 6.8. In addition, in the series on Rattus norvegicus [3], the ED90 turned out to be 2 mg/kg. Moreover, the IC50 at Sorbitol dehydrogenase [7] came out at 10 nM; on Sorbitol dehydrogenase [2] it was 11 nM. The same compound yielded an IC90 in series [8] of 31 nM.
The compound `Cc1nc(C)nc(N2C[C@@H](C)N(c3ccnc([C@@H](C)O)n3)[C@@H](C)C2)n1` (stereo in doubt; 16a) returned an Ability in the series filed under Rattus norvegicus [9] of 56%. Besides, the values for the IC50 against Sorbitol dehydrogenase [4] and against Sorbitol dehydrogenase [2] were 16 nM and 9 nM, respectively.
Regarding `C[C@@H]1CN(c2ncnc(-c3ccccc3)n2)C[C@H](C)N1c1ccnc([C@@H](C)O)n1`, the ED90 in the series on Rattus norvegicus [3] is 1 mg/kg. Moreover, the concentration for half-maximal inhibition (IC50) was determined as 7 nM on Sorbitol dehydrogenase [4] and 10 nM against Sorbitol dehydrogenase [2].
In the series with Rattus norvegicus [3], `Cc1cn(-c2nccc(N3C[C@@H](C)N(c4ccnc([C@@H](C)O)n4)[C@@H](C)C3)n2)cn1` had an ED90 of 1 mg/kg. In addition, the IC50 against Sorbitol dehydrogenase [4] came to 13 nM; against Sorbitol dehydrogenase [2], 11 nM.
With `Cc1ncnc(N2C[C@@H](C)N(c3ccnc([C@@H](C)O)n3)[C@@H](C)C2)n1`, in the series with Rattus norvegicus [3], the ED90 turned out to be 0.3 mg/kg. Further, the IC50 on Sorbitol dehydrogenase [4] was determined as 7 nM; at Sorbitol dehydrogenase [2] it was 5 nM.
